Only some compounds are listed: those with a hit (about 1.5% of all), similar ones and a draw of the others.
MsrA act: bovine MsrA enzyme activators, primary screen, biochemical, absorbance, HTS | AID 602163, 2012 | hit rate 0.3% among 360,000 | activation, % at 10.6 µM | purified bovine MsrA, absorbance read-out | Methionine sulfoxide reductase A (Bos taurus); in the data active = activation above about 7.5%
proCasp3 act: activators of human procaspase-3 D3A mutant, primary screen, biochemical, absorbance, PC-3 D3A mutant, single concentration | recombinant procaspase-3 D3A, Ac-DEVD-pNA absorbance 405 nm | hit rate 0.11% among 330,000 | Caspase-3 (Homo sapiens), P42574 | activation, % at 8.5 µM | AID 463141, 2010;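 active = activation above the mean of all tested compounds plus 3 SD, cut at about 21% in these data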
Target sequence (P42574 whole entry D9A/D28A/D175A): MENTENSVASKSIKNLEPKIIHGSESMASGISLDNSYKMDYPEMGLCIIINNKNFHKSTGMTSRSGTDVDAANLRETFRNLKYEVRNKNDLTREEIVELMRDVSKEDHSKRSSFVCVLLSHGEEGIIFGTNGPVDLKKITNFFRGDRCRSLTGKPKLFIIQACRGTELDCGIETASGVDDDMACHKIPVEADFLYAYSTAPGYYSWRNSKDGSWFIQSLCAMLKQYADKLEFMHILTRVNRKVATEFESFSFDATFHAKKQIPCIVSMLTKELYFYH
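System: Procaspase-3 D3A mutant. Medium: Zinc-free 300 mM NaCl, 50 mM HEPES, 0.01% Triton X-100. Schedule: 1 h preincubation plus 2 h reaction at 25 °C. Measured by: 405 nm absorbance of p-nitroaniline, reads at 0 and 120 min. Read-out: percent activation relative to control range.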
MsrA inhibitor: bovine MsrA enzyme inhibitors, primary screen, biochemical, absorbance, HTS; hit rate 0.75% among 360,000; purified bovine MsrA, absorbance read-out; Methionine sulfoxide reductase A (Bos taurus); inhibition, % at 15.5 µM
proCasp7 act: procaspase-7 activators, primary screen, counter-screen for procaspase-3 activator project, biochemical, absorbance, HTS, human | Caspase-7 (Homo sapiens), P55210 | recombinant procaspase-7, Ac-DEVD-pNA absorbance 405 nm; D23A/D198A/D206A triple mutant, cannot self-cleave; scale: DMSO 0, 5 µM enzyme 100 | activation, % at 8.5 µM | hit rate 0.093% among 330,000 | AID 463210, 2010;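 active = percent activation above the screen-wide mean plus 3 SD, cut at about 25% in these data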
Target sequence (P55210 whole entry D23A/D198A/D206A): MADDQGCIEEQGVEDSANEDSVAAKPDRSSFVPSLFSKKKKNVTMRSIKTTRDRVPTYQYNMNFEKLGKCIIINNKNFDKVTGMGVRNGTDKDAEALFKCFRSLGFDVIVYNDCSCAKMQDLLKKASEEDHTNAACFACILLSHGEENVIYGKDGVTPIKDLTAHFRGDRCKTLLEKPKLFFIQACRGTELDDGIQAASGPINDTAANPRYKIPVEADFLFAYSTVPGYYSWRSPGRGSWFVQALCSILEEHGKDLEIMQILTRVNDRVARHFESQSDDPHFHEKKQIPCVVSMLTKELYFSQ
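Test system: Procaspase-7 triple mutant (PC-7 D3A). Also added: Ac-DEVD-pNA substrate, 400 µM as added. Schedule: 1 h enzyme–compound preincubation and 2 h substrate reaction, both 25 °C. Signal: p-Nitroaniline absorbance at 405 nm, read at 0 and 120 min. Control set: low DMSO alone, high DMSO plus 5 µM PC-7.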
Tb MetRS inh: T. brucei MetRS inhibitors, primary screen, biochemical, luminescence | methionyl-tRNA synthetase (Trypanosoma brucei brucei) | purified T. brucei MetRS, ATP depletion, Kinase-Glo luminescence | inhibition, % at 11.9 µM | hit rate 0.4% among 360,000;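 active = inhibition above a per-plate cutoff of the control wells' mean inhibition plus 3 SD, cut at about 5.5% in these data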
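Dosing: 11.9 µM compound single dose, 0.9% DMSO; Assay system: purified T. brucei MetRS enzyme; Measured by: Kinase-Glo luciferase luminescence reporting remaining unconsumed ATP; Schedule: 15 min plus 2 h at 25 °C.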
MsrA inh confirm: bovine MsrA inhibitors, retest, confirmation, biochemical, absorbance, HTS; shares compounds with MsrA inhibitor; purified bovine MsrA, absorbance read-out; inhibition, % at 15.5 µM; hit rate 41% among 2,300;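 note: coupled to thioredoxin reductase with NADPH and selenocystamine and DMSO as substrate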
Hits are given with their value; i = inactive; nt = not tested or not shown. Cut-off read from the data, not from the text of the source, unless noted: active = inhibition above about 4.5%; inactive = the rest.

SMILES	MsrA act	proCasp3 act	MsrA inhibitor	proCasp7 act	Tb MetRS inh	MsrA inh confirm
COC(=O)[C@]12C[C@H](CC(=O)N3CCCCC3)C(=O)N(Cc3ccccc3)C1=C[C@H](C(C)C)O[C@@H]2C1CC1	nt	nt	i	nt	nt	nt
Cn1c(NC(=O)/C=C\c2ccccc2)cc(=O)n(C)c1=O	i	i	5.3	i	i	i
CCCCCCCCN1C(=O)[C@@H](CC(=O)NCC23CC4CC(CC(C4)C2)C3)C[C@@]2(C(=O)OC)C1=C[C@H](C(C)(C)C)O[C@@H]2C	nt	nt	i	nt	nt	nt
O=C(Cc1ccc(NC(=O)C2CCN(C(=O)C3CCCC3)CC2)cc1)Nc1cccc(C(=O)N2CCCC2)c1	nt	nt	i	nt	nt	nt
COc1cc(C(=O)N/N=C/c2sccc2C)cc(OC)c1OC	i	nt	5.1	nt	i	i
CC1(CC(=O)N/N=C/c2cc(Br)c(O)cc2O)OCCO1	i	i	6.1	i	i	5.3
CSC[C@H]1CN(Cc2ccccc2)C(=O)[C@@H]1CC(=O)Nc1ccccc1	i	nt	i	nt	i	nt
Cc1nc2ccccn2c(=O)c1NC(=O)c1cccc2ccccc12	i	i	i	i	i	nt
CC(=O)c1ccc(N2CCN(C(=O)C3CCCN(S(=O)(=O)c4cnc[nH]4)C3)CC2)cc1 (centres undefined)	i	i	5.1	i	i	i
O=Cc1cn(-c2ccccc2)nc1-c1ccc(F)cc1	i	i	12.3	i	i	8.3
CC1(C)CC(N2CCOCC2)=CC(=[N+]2CCOCC2)C1	i	i	10.4	i	i	5.5
CN(C)NC1=CC(=[N+]2CCCC2)CC(C)(C)C1	i	i	i	i	i	nt
COC(=O)[C@]12C[C@H](CC(=O)N3CCC(c4ccccc4)CC3)C(=O)N(Cc3ccccc3)C1=C[C@H](C1CCCC1)O[C@@H]2C	nt	nt	i	nt	nt	nt
COC(=O)CN(c1nc(C)c(Br)c(OC)n1)S(=O)(=O)c1ccccc1	i	i	13.3	i	i	11.9
CC1C[N+](=C2C=C(N3CCOCC3)CC(C)(C)C2)CC(C)O1 (centres undefined)	i	i	11.1	i	i	6.7
Cc1ccc(Nc2nnc(SCC(=O)N(C)C3CCS(=O)(=O)C3)s2)cc1 (centres undefined)	i	i	i	i	i	nt
Cn1c(N)c(C(=O)CSc2nnc(N)s2)c(=O)n(C)c1=O	i	i	i	i	i	nt
O=C(Nc1ccc(-c2nc3ccccc3o2)c(O)c1)c1cc(-n2cnnc2)ccc1Cl	i	i	4.8	i	i	i
CCCCc1c(-c2ccccc2OC)ncn1Cc1ccc(Cl)cc1Cl	nt	nt	i	nt	nt	nt
COc1ccccc1CN1Cc2ccccc2Oc2ccccc2S1(=O)=O	nt	nt	i	nt	nt	nt
c1ccc(CNc2nc(-c3cccnc3)nc3ccccc23)cc1	i	nt	i	nt	i	nt
O=C(CSc1nc2ccccc2[nH]1)NC1CCCC1	i	i	i	i	i	nt
CCOC(=O)C1CCCN(C(=O)c2cnn3c(C(F)F)cc(-c4ccc(C)cc4)nc23)C1 (centres undefined)	i	i	29	i	i	23
CCNc1c(NC(C)=O)c(=O)oc2ccccc12	i	i	i	i	i	nt
COC(=O)c1cc2c(c3c4ccccc4n(S(=O)(=O)c4ccc(OC)cc4)c13)C(=O)N(Cc1ccc(C(F)(F)F)cc1)C2	nt	nt	i	nt	nt	nt
SMILES	MsrA act	proCasp3 act	MsrA inhibitor	proCasp7 act	Tb MetRS inh	MsrA inh confirm
CC(=O)c1sc(NC(=O)C=C(C)C)nc1C	i	i	5.3	i	i	i
COc1cc(N/C(=C\C(=O)c2ccccc2)c2ccccc2)ccc1Cl	nt	nt	i	nt	nt	nt
Cc1cccc(NC(=O)/C=C/c2cccs2)n1	i	i	5.0	i	i	i
COc1ccc(/C=C(\C#N)c2n[nH]c(Cn3cncn3)n2)cc1	i	i	5.7	i	i	5.2
COC(=O)C1=C(N)Oc2cc(C)n(C)c(=O)c2C1c1ccc(Cl)c(Cl)c1 (centres undefined)	i	i	i	i	i	nt
NC(=O)c1c(N)[nH]c(C(=O)c2ccccc2)c1-c1ccc(Br)cc1	nt	nt	i	nt	nt	nt
COC1C(OC(=O)/C=C/C=C/C=C/C=C/C(=O)O)CCC2(CO2)C1C1(C)OC1CC=C(C)C (centres undefined) (tested in a mixture with another compound)	i	nt	8.8	nt	i	11.8
NC1=NC(=O)/C(=C/c2ccsc2)S1	i	i	5.7	i	i	i
COc1ccc(-n2nnc3c(SC(C(C)=O)C(=O)N(C)C)ncnc32)cc1 (centres undefined)	i	i	5.4	i	i	i
CCOC(=O)N1CCC(Nc2c(-c3ccc(C)cc3)c(=O)c2=O)CC1	i	i	4.9	i	i	i
Cc1cc(C)nc(Nc2ncc(O)n2-c2ccc(C)c(C)c2)n1	i	i	8.0	i	i	6.6
COc1ccccc1-c1cnc(C(O)c2ccccc2)[nH]1 (centres undefined)	i	nt	i	nt	i	nt
OC(c1ccc(F)cc1)c1ncc(-c2ccccc2F)[nH]1 (centres undefined)	i	nt	i	nt	i	nt
NCC(=O)Nc1ccc(Cl)cc1C(=O)c1ccc[nH]1	i	nt	5.0	nt	i	i
CCCCC(=O)Nc1nc(C)c(C(C)=O)s1	i	i	i	i	i	nt
COC(=O)c1ccc(/C=C2\CCn3c2nc2cc(C(=O)O)ccc2c3=O)cc1	i	i	nt	i	i	nt
O=C1c2cccc3c([N+](=O)[O-])ccc(c23)C(=O)N1c1ccccn1	i	i	9.2	i	i	6.0
O=[N+]([O-])c1ccccc1S(=O)(=O)Nc1ccc(-c2ccc(N3CCCC3)nn2)cc1	i	i	5.0	i	i	i
COc1cccc(NC(=O)CN(C)C(=O)c2cccc(S(=O)(=O)Nc3ccccc3OC)c2)c1	i	i	i	i	i	nt
COc1cc(/C=N/NC(N)=O)cc([N+](=O)[O-])c1O	i	i	4.7	i	i	i
O=C(CCCN1C(=O)S/C(=C\c2ccccc2)C1=O)NNC(=O)c1ccccc1O	i	i	4.7	i	i	i
CCN(CCC(=O)Nc1cc(OC)ccc1OC)Cc1ccccc1	nt	nt	i	nt	nt	nt
Cn1c(NC(=O)/C=C/c2c(F)cccc2Cl)cc(=O)n(C)c1=O	i	i	i	i	i	nt
COc1cc(/C=N/NC(=O)C(Cc2c[nH]c3ccccc23)NC(=O)OCc2ccccc2)cc([N+](=O)[O-])c1O (centres undefined)	i	i	5.8	i	i	5.2
COc1ccc(-c2cc(C(F)F)nc(-n3nc(C)cc3C)n2)cc1	i	i	15	i	i	16
N/C(=N\N=C\c1ccco1)SC1CC(=O)N(c2ccccc2)C1=O (centres undefined)	i	i	6.8	i	i	i
C[C@]12Cc3ccccc3C1CC1=N[C@@H](C3CCCCC3)O[C@@]13C[C@@H]2C(=O)N3C1CCN(Cc2ccccc2)CC1 (some centres undefined)	nt	nt	i	nt	nt	nt
O=C(/C=C/c1cccs1)Nc1ccc([N+](=O)[O-])cc1	i	i	i	i	i	nt
Cc1ccc(NC(=O)OCCN(C)C(=O)Nc2ccc(C)cc2C)c(C)c1	nt	nt	i	nt	nt	nt
